# Measurements collected from several papers.
# Each line is one published result; the experiments were not run side by side.
# Target: Rhodopsin kinase GRK7 (GRK7, Homo sapiens, UniProt Q8WTQ7)
# Sequence (Q8WTQ7 1-553, as in one of the studies): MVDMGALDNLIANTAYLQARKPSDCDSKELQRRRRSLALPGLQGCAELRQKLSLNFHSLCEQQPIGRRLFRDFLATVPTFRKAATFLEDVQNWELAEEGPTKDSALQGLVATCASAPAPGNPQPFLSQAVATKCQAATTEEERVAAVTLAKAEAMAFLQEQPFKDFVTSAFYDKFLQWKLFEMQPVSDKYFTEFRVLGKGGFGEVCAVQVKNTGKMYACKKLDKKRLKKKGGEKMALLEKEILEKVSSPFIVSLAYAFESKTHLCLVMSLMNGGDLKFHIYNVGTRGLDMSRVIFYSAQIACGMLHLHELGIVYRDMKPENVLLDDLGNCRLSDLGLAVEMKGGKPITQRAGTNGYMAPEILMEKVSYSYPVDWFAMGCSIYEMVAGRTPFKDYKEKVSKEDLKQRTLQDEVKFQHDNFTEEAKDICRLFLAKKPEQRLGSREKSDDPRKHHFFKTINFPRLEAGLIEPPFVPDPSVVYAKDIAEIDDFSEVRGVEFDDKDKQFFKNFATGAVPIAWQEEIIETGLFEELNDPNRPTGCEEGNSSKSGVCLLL
SMILES,observed,mode,technique,tested at,quantity,result
Nc1ncc(-c2nc(N3CCOCC3)nc(N3CCOCC3)n2)c(C(F)F)n1,binding,,competition with immobilised ligand,10 µM,remaining binding,67%
CC(C)(C)c1cc(C=C(C#N)C#N)cc(Br)c1O,enzyme activity,inhibitor,,0.5 µM,remaining activity,107%
Cn1cc(-c2cc(F)cc(N3CCn4c(cc5c4CCCC5)C3=O)c2CO)cc(Nc2ccc(N3CCN(C4COC4)CC3)cn2)c1=O,enzyme activity,inhibitor,,0.1 µM,inhibition,2%
Cn1cncc1[C@@](O)(COc1ccc(C#N)cc1-c1ccc(OC(F)(F)F)cc1)c1ccc(C#N)cc1,cell-free assay,,competition with immobilised ligand,1 µM,remaining binding,81%
O=c1[nH]c2ccccc2n1C1CCN(Cc2ccc(-c3[nH]c4cc5ncnc5cc4nc3-c3ccccc3)cc2)CC1,cell-free assay,,,0.5 µM,remaining signal,98.5%
Cn1cc(-c2cccc(N3CCc4c(sc5c4CC(C)(C)C5)C3=O)c2CO)cc(Nc2ccncn2)c1=O,enzyme activity,inhibitor,,1 µM,inhibition,3%
N#CC1(c2ccccn2)CCN(Cc2cc(C(=O)O)c(=O)n3ccccc23)CC1,cell-free assay,,competition with immobilised ligand,1 µM,remaining binding,77%
COc1ncccc1-c1cnn2ccc(N3CCN(C(=O)OC(C)C)CC3)nc12,binding,,competition with immobilised ligand,1 µM,remaining binding,100%
